Among the data in ChEMBL document CHEMBL1141146, “Androsterone 3alpha-ether-3beta-substituted and androsterone 3beta-substituted derivatives as inhibitors of type 3 17beta-hydroxysteroid dehydrogenase: chemical synthesis and structure-activity relationship” (J Med Chem, 2005) are inhibition and IC50 values, retold here.

For assay [1], the target named is T1, 17-beta-hydroxysteroid dehydrogenase type 3 (Homo sapiens) (UniProt P37058).
T1 sequence (whole entry): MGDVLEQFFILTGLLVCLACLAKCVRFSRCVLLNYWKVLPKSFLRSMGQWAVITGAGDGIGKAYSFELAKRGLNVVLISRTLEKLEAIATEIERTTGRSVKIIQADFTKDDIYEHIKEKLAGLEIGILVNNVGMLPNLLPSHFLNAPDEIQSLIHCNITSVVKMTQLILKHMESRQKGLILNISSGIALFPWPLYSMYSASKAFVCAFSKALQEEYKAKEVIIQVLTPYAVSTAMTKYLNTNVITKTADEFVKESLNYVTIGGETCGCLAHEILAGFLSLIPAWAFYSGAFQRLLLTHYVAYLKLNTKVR
The assay can be described thus: Inhibition of type-3 17 beta-hydroxysteroid dehydrogenase expressed in HEK293 cells at 0.3 uM 37 degree C pH 7.4. It counts as cell-based. The method, boiled down:
(§1)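 Human type 3 17β-HSD was transfected into HEK-293 cells by calcium phosphate. The cells were sonicated in 50 mM Na phosphate pH 7.4 with 20% glycerol and 1 mM EDTA. The 100000g microsomal pellet served as enzyme. The reaction ran at 37 °C in the same buffer with 2 mM NADPH and 0.1 μM [14C]-Δ4-dione, reading conversion to testosterone. Percent inhibition was taken at 0.3 or 3 μM inhibitor.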

The target of assay [2] is T1, 17-beta-hydroxysteroid dehydrogenase type 3 (Homo sapiens). The assay can be described thus: Inhibition of type-3 17 beta-hydroxysteroid dehydrogenase expressed in HEK293 cells at 3 uM 37 degree C in pH 7.4. Format: cell-based. The method, boiled down: as §1
Assay [3] has the same target. Kind of assay: Inhibition of type-3 17 beta-hydroxysteroid dehydrogenase expressed in HEK293 cells at 3 uM 37 degree C pH 7.4. It counts as cell-based. The method, boiled down: as §1
Assay [4] has as its target T2, 17-beta-hydroxysteroid dehydrogenase type 3 (Homo sapiens, UniProt P37058).
T2 sequence (P37058 whole entry): T1 sequence (whole entry)
The assay can be described thus: Inhibition of type-3 17 beta-hydroxysteroid dehydrogenase expressed in HEK293 cells at 37 degree C pH7.4. Format: cell-based. The method, boiled down:
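HEK-293 cells were transfected with human type 3 17β-HSD, and their 100000g microsomes served as enzyme. Incubation was at 37 °C in 50 mM Na phosphate pH 7.4 with 20% glycerol, 1 mM EDTA, 2 mM NADPH and 0.1 μM [14C]-Δ4-dione. Several inhibitor concentrations were tested. Percent transformation to testosterone was plotted against inhibitor concentration, and IC50 was computed from the curve.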

The target of assay [5] is T1, 17-beta-hydroxysteroid dehydrogenase type 3 (Homo sapiens). The following applies: HEK293, 0.3 uM.

As a reminder, the inhibition is the share of the control response that was lost under treatment. Read a high inhibition as a strong effect. Regarding `C[C@]12CC[C@](O)(CCCc3ccccc3)CC1CC[C@@H]1[C@@H]2CC[C@]2(C)C(=O)CC[C@@H]12` (stereo not given in full), the inhibition in assay [1] was found to be 93%; in assay [2] it was 97%.
With `C[C@]12CC[C@]3(CCC(=O)O3)CC1CC[C@@H]1[C@@H]2CC[C@]2(C)C(=O)CC[C@@H]12` (stereo not given in full), the figures for the inhibition in assay [1] and in assay [3] were 50% and 93%, respectively.
For the compound `C[C@]12CC[C@@]3(CCC(=O)O3)CC1CC[C@@H]1[C@@H]2CC[C@]2(C)C(=O)CC[C@@H]12` (stereo not given in full), the figures for the inhibition in assay [1] and in assay [3] were 9% and 53%, respectively.
On to `C[C@]12CC[C@@H](OCCC(=O)O)CC1CC[C@@H]1[C@@H]2CC[C@]2(C)C(=O)CC[C@@H]12` (stereo not given in full), for which the inhibition in assay [1] came out at 7%; in assay [3], 48%.
Turning to `C[C@]12CC[C@@](O)(Cc3ccccc3)CC1CC[C@@H]1[C@@H]2CC[C@]2(C)C(=O)CC[C@@H]12` (stereo not given in full), the results for the inhibition in assay [1] and in assay [3] were 10% and 39%, respectively.
Take `CCCO[C@]1(Cc2ccccc2)CC[C@@]2(C)C(CC[C@@H]3[C@@H]2CC[C@]2(C)C(=O)CC[C@@H]32)C1` (stereo not given in full): the inhibition in assay [1] is 60%; in assay [3], 87%.
As for `CCCCCCO[C@]1(Cc2ccccc2)CC[C@@]2(C)C(CC[C@@H]3[C@@H]2CC[C@]2(C)C(=O)CC[C@@H]32)C1` (stereo not given in full), the inhibition is 24% in assay [1] and 28% in assay [3].
Taken in the same sequence, the figures for `C=CC[C@]1(O)CC[C@@]2(C)C(CC[C@@H]3[C@@H]2CC[C@]2(C)C(=O)CC[C@@H]32)C1` (stereo not given in full) were 14% and 36%.
Consider `CO[C@@H]1CC[C@@]2(C)C(CC[C@@H]3[C@@H]2CC[C@]2(C)C(=O)CC[C@@H]32)C1` (stereo not given in full), for which the results for the inhibition in assay [1] and in assay [3] were 83% and 94%, respectively.
Usually IC50 stands for the point on the concentration scale where inhibition reaches its midpoint. Low values mean greater potency, high ones weaker potency. Regarding `CCCC[C@@]1(O)CC[C@@]2(C)C(CC[C@@H]3[C@@H]2CC[C@]2(C)C(=O)CC[C@@H]32)C1` (stereo not given in full), the values for the inhibition in assay [1] and in assay [3] were 88% and 92%, respectively. In assay [4], this compound yielded an IC50 of 116 nM.
With `C[C@]12CC[C@](O)(CCCO)CC1CC[C@@H]1[C@@H]2CC[C@]2(C)C(=O)CC[C@@H]12` (stereo not given in full), the inhibition in assay [1] came to 17%; in assay [3], 74%.
Regarding `C[C@]12CC[C@@](O)(CCCO)CC1CC[C@@H]1[C@@H]2CC[C@]2(C)C(=O)CC[C@@H]12` (stereo not given in full), the results for the inhibition in assay [1] and in assay [3] were 2% and 17%, respectively.
As to `CCO[C@@H]1CC[C@@]2(C)C(CC[C@@H]3[C@@H]2CC[C@]2(C)C(=O)CC[C@@H]32)C1` (stereo not given in full), the inhibition was found to be 69% in assay [1] and 95% in assay [3].
For the compound `CCC[C@]1(O)CC[C@@]2(C)C(CC[C@@H]3[C@@H]2CC[C@]2(C)C(=O)CC[C@@H]32)C1` (stereo not given in full), the inhibition is 9% in assay [1] and 33% in assay [3].
Take `CO[C@]1(CCc2ccccc2)CC[C@@]2(C)C(CC[C@@H]3[C@@H]2CC[C@]2(C)C(=O)CC[C@@H]32)C1` (stereo not given in full): the inhibition in assay [1] was 61%; in assay [3] it was 95%. Besides, in assay [4], the IC50 was determined as 73 nM.
Turning to `CC(O)CO[C@@H]1CC[C@@]2(C)C(CC[C@@H]3[C@@H]2CC[C@]2(C)C(=O)CC[C@@H]32)C1` (stereo not given in full), the inhibition stood at 40% in assay [1] and 89% in assay [3].
In the case of `C[C@]12CC[C@@](O)(c3ccccc3)CC1CC[C@@H]1[C@@H]2CC[C@]2(C)C(=O)CC[C@@H]12` (stereo not given in full), the results for the inhibition in assay [1] and in assay [3] were 7% and 39%, respectively.
For the compound `CO[C@]1(CCC2CCCCC2)CC[C@@]2(C)C(CC[C@@H]3[C@@H]2CC[C@]2(C)C(=O)CC[C@@H]32)C1` (stereo not given in full), the inhibition was determined as 80% in assay [1] and 88% in assay [3]. Also, in assay [4], inhibition was half-maximal at 354 nM (IC50).
For `C[C@]12CC[C@H](O)CC1CC[C@@H]1[C@@H]2CC[C@]2(C)C(=O)CC[C@@H]12` (stereo not given in full), the values for the inhibition in assay [1] and in assay [3] were 1% and 18%, respectively.
Consider `C[C@]12CC[C@@H](OCCCO)CC1CC[C@@H]1[C@@H]2CC[C@]2(C)C(=O)CC[C@@H]12` (stereo not given in full), for which the inhibition in assay [1] came out at 38%; in assay [3] it was 86%.
Taken in the same sequence, the figures for `C=CCO[C@@H]1CC[C@@]2(C)C(CC[C@@H]3[C@@H]2CC[C@]2(C)C(=O)CC[C@@H]32)C1` (stereo not given in full) were 73% and 95%.
In the case of `C=CC[C@@]1(O)CC[C@@]2(C)C(CC[C@@H]3[C@@H]2CC[C@]2(C)C(=O)CC[C@@H]32)C1` (stereo not given in full), the inhibition was found to be 31% in assay [1] and 76% in assay [3].
Consider `C[C@]12CCC3(CCCO3)CC1CC[C@@H]1[C@@H]2CC[C@]2(C)C(=O)CC[C@@H]12` (stereo not given in full), for which the inhibition came out at 3% in assay [1] and 94% in assay [3].
As for `C=C[C@@]1(O)CC[C@@]2(C)C(CC[C@@H]3[C@@H]2CC[C@]2(C)C(=O)CC[C@@H]32)C1` (stereo not given in full), the results for the inhibition in assay [1] and in assay [3] were 77% and 94%, respectively.
Taken in the same sequence, the figures for `CCCO[C@@H]1CC[C@@]2(C)C(CC[C@@H]3[C@@H]2CC[C@]2(C)C(=O)CC[C@@H]32)C1` (stereo not given in full) were 49% and 93%.
With `CCCCCCO[C@@H]1CC[C@@]2(C)C(CC[C@@H]3[C@@H]2CC[C@]2(C)C(=O)CC[C@@H]32)C1` (stereo not given in full), the values for the inhibition in assay [1] and in assay [3] were 45% and 92%, respectively.
On to `CCO[C@]1(Cc2ccccc2)CC[C@@]2(C)C(CC[C@@H]3[C@@H]2CC[C@]2(C)C(=O)CC[C@@H]32)C1` (stereo not given in full), for which the inhibition amounted to 80% in assay [1] and 92% in assay [3]. The IC50 in assay [4] stood at 352 nM.
As for `C[C@]12CC[C@@H](OCCCBr)CC1CC[C@@H]1[C@@H]2CC[C@]2(C)C(=O)CC[C@@H]12` (stereo not given in full), the inhibition in assay [1] was found to be 56%; in assay [3], 93%.
`C[C@]1(O)CC[C@@]2(C)C(CC[C@@H]3[C@@H]2CC[C@]2(C)C(=O)CC[C@@H]32)C1` (stereo not given in full): the inhibition is 9% in assay [1] and 16% in assay [3].
With `CO[C@]1(Cc2ccccc2)CC[C@@]2(C)C(CC[C@@H]3[C@@H]2CC[C@]2(C)C(=O)CC[C@@H]32)C1` (stereo not given in full), the inhibition in assay [1] is 91%; in assay [3] it was 93%. For the same compound, the IC50 in assay [4] amounted to 154 nM.
As to `CCCCCCCCCCCC[C@@]1(O)CC[C@@]2(C)C(CC[C@@H]3[C@@H]2CC[C@]2(C)C(=O)CC[C@@H]32)C1` (stereo not given in full), the inhibition was 50% in assay [1] and 77% in assay [3].
With `CC(C)(C)[C@@]1(O)CC[C@@]2(C)C(CC[C@@H]3[C@@H]2CC[C@]2(C)C(=O)CC[C@@H]32)C1` (stereo not given in full), the inhibition in assay [5] came out at 89%; in assay [3] it was 93%. The compound further showed a half-inhibitory concentration (IC50) in assay [4] of 142 nM.
